# Reference: ChEMBL document CHEMBL1155985, “Water-soluble phosphate prodrugs of pleuromutilin analogues with potent in vivo antibacterial activity against Gram-positive pathogens” (Bioorg Med Chem Lett, 2009)
# Experiments:
# Rattus norvegicus [1] = test: AUC (0 to infinity) in Sprague-Dawley rat assessed as parent drug level at 100 mg/kg, iv; assay type: ADME, organism-based, Plasma; set-up: dose 100 mg/kg, route intravenous, time infinity; settings: in vivo
# Method in brief: (§1)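 Male Sprague-Dawley rats (n = 3) were dosed iv with the phosphate prodrug at 10, 30 or 100 mg/kg. Plasma levels of the parent drug were measured over time. Tmax, Cmax, AUC and elimination half-life were then derived from these levels.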
# Rattus norvegicus [2] = test: Half life in Sprague-Dawley rat assessed as parent drug level at 100 mg/kg, iv; assay type: ADME, organism-based; set-up: dose 100 mg/kg, route intravenous; settings: in vivo; method in brief: as §1
# Staphylococcus aureus [3] = test: Antibacterial activity against methicillin-susceptible Staphylococcus aureus 232-51 infected in mouse dosed 1 hr and 4 hr after infection, iv; assay type: functional; settings: 232-51, iv
# Method in brief: (§2)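 Lethal systemic S. aureus infection in mice, inoculated intraperitoneally; test agent given iv twice, at 1 h and 4 h post-infection. ED50 taken as the dose giving 50% mouse survival, reported with 95% confidence ranges.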
# Staphylococcus aureus [4] = test: Antibacterial activity against methicillin-resistant Staphylococcus aureus 236-29 infected in mouse dosed 1 hr and 4 hr after infection, iv; assay type: functional; settings: 236-29, iv; method in brief: as §2
# [5] = Toxicity against iv dosed ICR mouse; assay type: organism-based; settings: in vivo
# Method in brief: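 Acute toxicity after iv administration in SPF-level ICR mice (n = 50); LD50 determined.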
# [6] = Aqueous solubility of the compound; assay type: physicochemical
# [7] = Stability in buffer at pH 7.4 assessed as remaining compound at 10 mg/ml after 8 hrs; assay type: physicochemical; settings: read-out: Activity
# Method in brief: (§3)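 Compounds at 10 mg/mL in pH 7.4 buffer were kept at room temperature. Percent parent remaining was measured by UV/HPLC at 8 h and at 14 days.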
# [8] = Stability in buffer at pH 7.4 assessed as remaining compound at 10 mg/ml after 14 days; assay type: physicochemical; settings: read-out: Activity; method in brief: as §3
# Rattus norvegicus [9] = test: Tmax in Sprague-Dawley rat assessed as parent drug level at 10 mg/kg, iv; assay type: ADME, organism-based; set-up: dose 10 mg/kg, route intravenous; settings: in vivo; method in brief: as §1
# Rattus norvegicus [10] = test: Cmax in Sprague-Dawley rat assessed as parent drug level at 10 mg/kg, iv; assay type: ADME, organism-based; set-up: dose 10 mg/kg, route intravenous; settings: in vivo; method in brief: as §1
# Rattus norvegicus [11] = test: AUC (0 to infinity) in Sprague-Dawley rat assessed as parent drug level at 10 mg/kg, iv; assay type: ADME, organism-based, Plasma; set-up: dose 10 mg/kg, route intravenous, time infinity; settings: in vivo; method in brief: as §1
# Rattus norvegicus [12] = test: Half life in Sprague-Dawley rat assessed as parent drug level at 10 mg/kg, iv; assay type: ADME, organism-based; set-up: dose 10 mg/kg, route intravenous; settings: in vivo; method in brief: as §1
# Rattus norvegicus [13] = test: Tmax in Sprague-Dawley rat assessed as parent drug level at 30 mg/kg, iv; assay type: ADME, organism-based; set-up: dose 30 mg/kg, route intravenous; settings: in vivo; method in brief: as §1
# Rattus norvegicus [14] = test: Cmax in Sprague-Dawley rat assessed as parent drug level at 30 mg/kg, iv; assay type: ADME, organism-based; set-up: dose 30 mg/kg, route intravenous; settings: in vivo; method in brief: as §1
# Rattus norvegicus [15] = test: AUC (0 to infinity) in Sprague-Dawley rat assessed as parent drug level at 30 mg/kg, iv; assay type: ADME, organism-based, Plasma; set-up: time infinity, dose 30 mg/kg, route intravenous; settings: in vivo; method in brief: as §1
# Rattus norvegicus [16] = test: Half life in Sprague-Dawley rat assessed as parent drug level at 30 mg/kg, iv; assay type: ADME, organism-based; set-up: dose 30 mg/kg, route intravenous; settings: in vivo; method in brief: as §1
# Rattus norvegicus [17] = test: Tmax in Sprague-Dawley rat assessed as parent drug level at 100 mg/kg, iv; assay type: ADME, organism-based; set-up: dose 100 mg/kg, route intravenous; settings: in vivo; method in brief: as §1
# Rattus norvegicus [18] = test: Cmax in Sprague-Dawley rat assessed as parent drug level at 100 mg/kg, iv; assay type: ADME, organism-based; set-up: dose 100 mg/kg, route intravenous; settings: in vivo; method in brief: as §1
# Staphylococcus aureus [19] = test: Antibacterial activity against methicillin-susceptible Staphylococcus aureus by agar dilution method; assay type: functional
# Method in brief: (§4)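 MICs by agar dilution following NCCLS guidance against resistant and susceptible Gram-positive strains; retapamulin and linezolid run as positive controls.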
# Staphylococcus aureus [20] = test: Antibacterial activity against methicillin-resistant Staphylococcus aureus by agar dilution method; assay type: functional; method in brief: as §4
# [21] = test system: Staphylococcus epidermidis; test: Antibacterial activity against methicillin-susceptible Staphylococcus epidermidis by agar dilution method; assay type: functional; method in brief: as §4
# [22] = test system: Staphylococcus epidermidis; test: Antibacterial activity against methicillin-resistant Staphylococcus epidermidis by agar dilution method; assay type: functional; method in brief: as §4
# Streptococcus pneumoniae = test: Antibacterial activity against Streptococcus pneumoniae by agar dilution method; assay type: functional
# Method in brief: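 MIC was measured by agar dilution following NCCLS guidelines, with retapamulin and linezolid as positive controls.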
# [23] = Staphylococcus aureus, read-out: MIC
Structure (SMILES),solubility [6],"remaining at 8 h, 10 mg/ml [7]","remaining at 336 h, 10 mg/ml [8]",MIC (Staphylococcus aureus [19]; [23]),MIC (Staphylococcus aureus [20]),MIC [21],MIC [22],MIC (Streptococcus pneumoniae),also measured
CC[C@]1(C)C[C@@H](OC(=O)NC(=O)c2ccc(OP(=O)([O-])[O-])cc2)[C@]2(C)[C@H](C)CC[C@]3(CCC(=O)[C@@H]32)[C@@H](C)[C@@H]1O.[Na+].[Na+],96.8 mg/mL,100%,99.6%,,,,,,AUC (Rattus norvegicus [1]): 32.6 µg·h/mL; t1/2 (Rattus norvegicus [2]): 37.8 min; ED50 (Staphylococcus aureus [3]): 17.4 mg/kg; ED50 (Staphylococcus aureus [4]): 20.9 mg/kg; LD50 [5]: 1010 mg/kg; Tmax (Rattus norvegicus [9]): 4.98 min; Cmax (Rattus norvegicus [10]): 3.39 µg/mL; AUC (Rattus norvegicus [11]): 1.29 µg·h/mL; t1/2 (Rattus norvegicus [12]): 30.6 min; Tmax (Rattus norvegicus [13]): 4.98 min; Cmax (Rattus norvegicus [14]): 11.3 µg/mL; AUC (Rattus norvegicus [15]): 5.04 µg·h/mL; t1/2 (Rattus norvegicus [16]): 45 min; Tmax (Rattus norvegicus [17]): 4.98 min; Cmax (Rattus norvegicus [18]): 67.5 µg/mL
C=C[C@]1(C)C[C@@H](OC(=O)NC(=O)c2ccc(OC)cc2)[C@]2(C)[C@H](C)CC[C@]3(CCC(=O)[C@@H]32)[C@@H](C)[C@@H]1OP(=O)([O-])[O-].[Na+].[Na+],57.6 mg/mL,100%,99.8%,,,,,,
CC[C@]1(C)C[C@@H](OC(=O)NC(=O)c2ccc(O)cc2)[C@]2(C)[C@H](C)CC[C@]3(CCC(=O)[C@@H]32)[C@@H](C)[C@@H]1OP(=O)([O-])[O-].[Na+].[Na+],52.3 mg/mL,100%,99.5%,,,,,,
C=C[C@]1(C)C[C@@H](OC(=O)NC(=O)c2ccc(OC)cc2)[C@]2(C)[C@H](C)CC[C@]3(CCC(=O)[C@@H]32)[C@@H](C)[C@@H]1O,,,,0.0625 µg/mL,0.0625 µg/mL,0.0625 µg/mL,0.0625 µg/mL,0.125 µg/mL,
C=C[C@]1(C)C[C@@H](OC(=O)NC(=O)c2ccc(O)cc2)[C@]2(C)[C@H](C)CC[C@]3(CCC(=O)[C@@H]32)[C@@H](C)[C@@H]1O,,,,0.125 µg/mL,0.125 µg/mL,0.0625 µg/mL,0.125 µg/mL,0.25 µg/mL,
CC(=O)NC[C@H]1CN(c2ccc(N3CCOCC3)c(F)c2)C(=O)O1 [LINEZOLID],,,,,1 µg/mL,0.5 µg/mL,1 µg/mL,,MIC (Staphylococcus aureus [19]): 0.5 µg/mL
C=C[C@]1(C)C[C@@H](OC(=O)CS[C@@H]2C[C@H]3CC[C@@H](C2)N3C)[C@]2(C)[C@H](C)CC[C@]3(CCC(=O)[C@H]32)[C@@H](C)[C@@H]1O [RETAPAMULIN],,,,0.031 µg/mL,0.031 µg/mL,0.031 µg/mL,0.031 µg/mL,0.031 µg/mL,
CN[C@H](CC(C)C)C(=O)N[C@H]1C(=O)N[C@@H](CC(N)=O)C(=O)N[C@H]2C(=O)N[C@H]3C(=O)N[C@H](C(=O)N[C@H](C(=O)O)c4cc(O)cc(O)c4-c4cc3ccc4O)[C@H](O)c3ccc(c(Cl)c3)Oc3cc2cc(c3O[C@@H]2O[C@H](CO)[C@@H](O)[C@H](O)[C@H]2O[C@H]2C[C@](C)(N)[C@H](O)[C@H](C)O2)Oc2ccc(cc2Cl)[C@H]1O [VANCOMYCIN],,,,,,,,,ED50 (Staphylococcus aureus [3]): 13.5 mg/kg; ED50 (Staphylococcus aureus [4]): 15.8 mg/kg
